Laboratory results published in ChEMBL document CHEMBL1268956, “3-Urea-1-(phenylmethyl)-pyridones as novel, potent, and selective EP3 receptor antagonists” (Bioorg Med Chem Lett, 2010).

Tested on: not listed separately
Assay: Volume of distribution at steady state in rat blood at 1.2 mg/kg, iv and 2 mg/kg, po
Format: ADME, organism-based
Conditions: read-out: Vdss
How it was run: (§1)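 Rats dosed at 1.2 mg/kg iv and 2.0 mg/kg po. Blood clearance, half-life, steady-state volume of distribution and oral bioavailability derived from the iv and po arms.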

Structure (SMILES) | Vd
COc1cccc(NC(=O)Nc2cccn(Cc3ccccc3Cl)c2=O)c1 | 3.4 L/kg

Tested on: not listed separately
Assay: Clearance in rat blood at 1.2 mg/kg, iv and 2 mg/kg, po
Format: ADME, organism-based
Conditions: not given
How it was run: as §1

Structure (SMILES) | clearance
COc1cccc(NC(=O)Nc2cccn(Cc3ccccc3Cl)c2=O)c1 | 24 mL/min/kg

Tested on: not listed separately
Assay: Half life in rat blood at 1.2 mg/kg, iv and 2 mg/kg, po
Format: ADME, organism-based
Conditions: not given
How it was run: as §1

Structure (SMILES) | half-life
COc1cccc(NC(=O)Nc2cccn(Cc3ccccc3Cl)c2=O)c1 | 1.3 h

Target: Cytochrome P450 3A4 (Homo sapiens, UniProt P08684)
Sequence (P08684 whole entry): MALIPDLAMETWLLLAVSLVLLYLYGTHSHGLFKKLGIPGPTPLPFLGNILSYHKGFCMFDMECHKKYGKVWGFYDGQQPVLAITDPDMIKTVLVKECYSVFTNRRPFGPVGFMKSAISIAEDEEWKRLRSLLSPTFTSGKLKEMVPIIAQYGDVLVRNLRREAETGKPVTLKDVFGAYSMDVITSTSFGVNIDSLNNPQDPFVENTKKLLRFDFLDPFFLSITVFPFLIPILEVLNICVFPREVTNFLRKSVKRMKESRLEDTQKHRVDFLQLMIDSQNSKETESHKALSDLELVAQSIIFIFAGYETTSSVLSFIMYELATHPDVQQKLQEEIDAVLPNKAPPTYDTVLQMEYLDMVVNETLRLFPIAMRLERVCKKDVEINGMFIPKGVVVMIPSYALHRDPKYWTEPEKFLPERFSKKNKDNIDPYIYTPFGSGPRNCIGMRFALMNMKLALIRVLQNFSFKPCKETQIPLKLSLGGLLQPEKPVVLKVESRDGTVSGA
Assay: Inhibition of CYP3A4
Format: ADME
Conditions: not given

Structure (SMILES) | IC50
COc1cccc(NC(=O)Nc2cccn(Cc3c(F)cccc3Cl)c2=O)c1 | > 25000 nM

Target: Cytochrome P450 2C9 (Homo sapiens, UniProt P11712)
Sequence (P11712 whole entry): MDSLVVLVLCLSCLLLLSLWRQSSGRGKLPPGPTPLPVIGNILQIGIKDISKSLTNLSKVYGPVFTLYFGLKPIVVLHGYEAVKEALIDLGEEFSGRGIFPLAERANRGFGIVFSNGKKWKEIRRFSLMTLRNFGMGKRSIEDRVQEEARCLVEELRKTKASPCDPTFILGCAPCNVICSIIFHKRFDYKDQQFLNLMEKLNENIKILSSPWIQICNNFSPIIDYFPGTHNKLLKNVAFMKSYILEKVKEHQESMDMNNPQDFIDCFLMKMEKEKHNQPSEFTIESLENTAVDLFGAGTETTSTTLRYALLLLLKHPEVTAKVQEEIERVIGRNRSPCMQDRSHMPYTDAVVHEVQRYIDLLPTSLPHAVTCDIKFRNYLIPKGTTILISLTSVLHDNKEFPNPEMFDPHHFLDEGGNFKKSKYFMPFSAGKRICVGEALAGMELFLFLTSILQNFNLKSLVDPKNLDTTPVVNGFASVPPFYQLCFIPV
Assay: Inhibition of CYP2C9
Format: ADME
Conditions: not given

Structure (SMILES) | IC50
COc1cccc(NC(=O)Nc2cccn(Cc3c(F)cccc3Cl)c2=O)c1 | 3700 nM

Target: T1, Prostaglandin E2 receptor EP3 subtype (Homo sapiens, UniProt P43115)
T1 sequence (P43115 whole entry): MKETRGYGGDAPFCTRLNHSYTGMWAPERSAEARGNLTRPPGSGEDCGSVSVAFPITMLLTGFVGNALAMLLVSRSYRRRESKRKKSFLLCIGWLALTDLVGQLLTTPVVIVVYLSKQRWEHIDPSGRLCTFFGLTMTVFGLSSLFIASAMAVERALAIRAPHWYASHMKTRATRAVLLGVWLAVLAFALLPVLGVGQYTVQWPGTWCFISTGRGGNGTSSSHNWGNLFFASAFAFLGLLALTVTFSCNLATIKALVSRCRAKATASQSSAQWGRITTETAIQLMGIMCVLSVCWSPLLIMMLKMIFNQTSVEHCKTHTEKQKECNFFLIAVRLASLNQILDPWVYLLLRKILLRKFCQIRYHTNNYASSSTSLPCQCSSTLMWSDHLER
Assay: Antagonist activity at human EP3 receptor expressed in human U2OS cells assessed as inhibition of PGE2-induced intracellular calcium mobilization by FLIPR assay
Format: functional, cell-based
Conditions: not given

Structure (SMILES) | Ki
COc1ccc(NC(=O)Nc2cccn(Cc3ccccc3Cl)c2=O)cc1 | > 25100 nM
Cc1cccc(NC(=O)Nc2cccn(Cc3ccccc3Cl)c2=O)c1 | 251 nM
CC(C)c1cccc(NC(=O)Nc2cccn(Cc3ccccc3Cl)c2=O)c1 | 63.1 nM
O=C(Nc1cccc(Cc2ccccc2)c1)Nc1cccn(Cc2ccccc2Cl)c1=O | > 25100 nM
O=C(O)Cc1cccc(NC(=O)Nc2cccn(Cc3ccccc3Cl)c2=O)c1 | > 25100 nM
COC(=O)Cc1cccc(NC(=O)Nc2cccn(Cc3ccccc3Cl)c2=O)c1 | > 25100 nM
COc1cccc(NC(=O)Nc2cccn(Cc3ccccc3Cl)c2=O)c1 | 158 nM
COc1cccc(NC(=O)Nc2cccn(Cc3ccccc3)c2=O)c1 | 1000 nM
CC(=O)c1cccc(NC(=O)Nc2cccn(Cc3ccccc3Cl)c2=O)c1 | > 25100 nM
O=C(Nc1ccc(Cl)cc1)Nc1cccn(Cc2ccccc2Cl)c1=O | > 25100 nM
COc1cccc(NC(=O)Nc2cccn(Cc3ccccc3F)c2=O)c1 | 501 nM
COc1cccc(NC(=O)Nc2cccn(Cc3ccccc3Br)c2=O)c1 | 316 nM
Cc1ccc(NC(=O)Nc2cccn(Cc3ccccc3Cl)c2=O)cc1 | 3160 nM
CCc1ccc(NC(=O)Nc2cccn(Cc3ccccc3Cl)c2=O)cc1 | > 25100 nM
COc1cccc(NC(=O)Nc2cccn(Cc3ccccc3C)c2=O)c1 | 2510 nM
COc1cccc(NC(=O)Nc2cccn(Cc3cccc(F)c3)c2=O)c1 | 1000 nM
O=C(Nc1ccc(C(F)(F)F)cc1)Nc1cccn(Cc2ccccc2Cl)c1=O | > 25100 nM
COc1cccc(NC(=O)Nc2cccn(Cc3cccc(Cl)c3)c2=O)c1 | 398 nM
COc1cccc(NC(=O)Nc2cccn(Cc3cccc(C)c3)c2=O)c1 | 1260 nM
COc1cccc(N(C)C(=O)Nc2cccn(Cc3ccccc3Cl)c2=O)c1 | > 25100 nM
COc1cccc(C(=O)Nc2cccn(Cc3ccccc3Cl)c2=O)c1 | > 25100 nM
COc1cccc(Cn2cccc(NC(=O)Nc3cccc(OC)c3)c2=O)c1 | 2000 nM
COc1cccc(NC(=O)Nc2cccn(Cc3ccc(F)cc3)c2=O)c1 | 1260 nM
COc1cccc(CC(=O)Nc2cccn(Cc3ccccc3Cl)c2=O)c1 | > 25100 nM
CCc1cccc(NC(=O)Nc2c(C)ccn(Cc3ccccc3Cl)c2=O)c1 | > 25100 nM
COc1cccc(NC(=O)Nc2cccn(Cc3ccc(Cl)cc3)c2=O)c1 | 1000 nM

Structure (SMILES) | Ki
COc1cccc(NC(=O)Nc2cccn(Cc3ccc(C)cc3)c2=O)c1 | 3160 nM
COc1cccc(NC(=O)Nc2cc(C)cn(Cc3ccccc3Cl)c2=O)c1 | 1260 nM
CCc1cccc(NC(=O)Nc2cc(C)cn(Cc3ccccc3Cl)c2=O)c1 | 200 nM
COc1ccc(Cn2cccc(NC(=O)Nc3cccc(OC)c3)c2=O)cc1 | 794 nM
COc1cccc(NC(=O)Nc2cccn(Cc3ccc(F)cc3Cl)c2=O)c1 | 398 nM
CCc1cccc(NC(=O)Nc2cc(Cl)cn(Cc3ccccc3Cl)c2=O)c1 | 501 nM
COc1cccc(NC(=O)Nc2ccc(C)n(Cc3ccccc3Cl)c2=O)c1 | 1260 nM
COc1cccc(NC(=O)Nc2cccn(Cc3cc(F)ccc3Cl)c2=O)c1 | 794 nM
O=C(Nc1ccccc1F)Nc1cccn(Cc2ccccc2Cl)c1=O | 158 nM
CCc1cccc(NC(=O)Nc2ccc(C)n(Cc3ccccc3Cl)c2=O)c1 | 126 nM
CCc1cccc(NC(=O)Nc2cccn(Cc3cccc(C(F)(F)F)c3)c2=O)c1 | 200 nM
O=C(Nc1ccccc1Cl)Nc1cccn(Cc2ccccc2Cl)c1=O | 126 nM
O=C(Nc1ccccc1I)Nc1cccn(Cc2ccccc2Cl)c1=O | 5010 nM
CCc1cccc(NC(=O)Nc2cccn(Cc3ccc(F)cc3Cl)c2=O)c1 | 126 nM
CCc1cccc(NC(=O)Nc2cccn(Cc3ccccc3F)c2=O)c1 | 100 nM
Cc1ccccc1NC(=O)Nc1cccn(Cc2ccccc2Cl)c1=O | 794 nM
CCc1ccccc1NC(=O)Nc1cccn(Cc2ccccc2Cl)c1=O | 3980 nM
COc1cccc(NC(=O)Nc2cccn(Cc3c(F)cccc3Cl)c2=O)c1 | 25.1 nM
CCc1cccc(NC(=O)Nc2cccn(Cc3c(F)cccc3Cl)c2=O)c1 | 6.31 nM
COc1ccccc1NC(=O)Nc1cccn(Cc2ccccc2Cl)c1=O | 631 nM
O=C(Nc1cccc(F)c1)Nc1cccn(Cc2ccccc2Cl)c1=O | 1580 nM
O=C(Nc1cccc(Cl)c1)Nc1cccn(Cc2ccccc2Cl)c1=O | 1000 nM
O=C(Nc1cccc(Br)c1)Nc1cccn(Cc2ccccc2Cl)c1=O | 1000 nM
O=C(Nc1cccc(I)c1)Nc1cccn(Cc2ccccc2Cl)c1=O | 398 nM
N#Cc1cccc(NC(=O)Nc2cccn(Cc3ccccc3Cl)c2=O)c1 | > 25100 nM

Tested on: not listed separately
Assay: Permeability across artificial membrane
Format: ADME
Conditions: PAMPA; read-out: permeability

Structure (SMILES) | Papp
COc1cccc(NC(=O)Nc2cccn(Cc3ccccc3Cl)c2=O)c1 | 55 ×10⁻⁶ cm/s
COc1cccc(NC(=O)Nc2cccn(Cc3c(F)cccc3Cl)c2=O)c1 | 22 ×10⁻⁶ cm/s

Target: Cytochrome P450 2D6 (Homo sapiens, UniProt P10635)
Sequence (P10635 whole entry): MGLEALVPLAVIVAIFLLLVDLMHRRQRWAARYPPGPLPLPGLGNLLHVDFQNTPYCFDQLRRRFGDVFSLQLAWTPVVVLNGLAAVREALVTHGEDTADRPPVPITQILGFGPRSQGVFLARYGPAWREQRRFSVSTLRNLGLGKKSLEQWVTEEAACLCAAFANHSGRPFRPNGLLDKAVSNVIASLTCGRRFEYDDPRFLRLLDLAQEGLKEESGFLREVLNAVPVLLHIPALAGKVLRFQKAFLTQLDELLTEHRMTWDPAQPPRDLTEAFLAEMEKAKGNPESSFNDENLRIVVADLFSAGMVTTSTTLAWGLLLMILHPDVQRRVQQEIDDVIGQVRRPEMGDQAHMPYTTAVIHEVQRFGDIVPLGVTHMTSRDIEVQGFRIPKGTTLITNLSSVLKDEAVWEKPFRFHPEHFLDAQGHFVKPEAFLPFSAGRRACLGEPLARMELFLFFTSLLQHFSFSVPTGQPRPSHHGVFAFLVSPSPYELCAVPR
Assay: Inhibition of CYP2D6
Format: ADME
Conditions: not given

Structure (SMILES) | IC50
COc1cccc(NC(=O)Nc2cccn(Cc3c(F)cccc3Cl)c2=O)c1 | > 25000 nM

Tested on: not listed separately
Assay: Oral bioavailability in rat blood at 1.2 mg/kg, iv and 2 mg/kg, po
Format: ADME, organism-based
Conditions: not given
How it was run: as §1

Structure (SMILES) | bioavailability
COc1cccc(NC(=O)Nc2cccn(Cc3ccccc3Cl)c2=O)c1 | 27%

Target: Cytochrome P450 2C19 (Homo sapiens, UniProt P33261)
Sequence (P33261 whole entry): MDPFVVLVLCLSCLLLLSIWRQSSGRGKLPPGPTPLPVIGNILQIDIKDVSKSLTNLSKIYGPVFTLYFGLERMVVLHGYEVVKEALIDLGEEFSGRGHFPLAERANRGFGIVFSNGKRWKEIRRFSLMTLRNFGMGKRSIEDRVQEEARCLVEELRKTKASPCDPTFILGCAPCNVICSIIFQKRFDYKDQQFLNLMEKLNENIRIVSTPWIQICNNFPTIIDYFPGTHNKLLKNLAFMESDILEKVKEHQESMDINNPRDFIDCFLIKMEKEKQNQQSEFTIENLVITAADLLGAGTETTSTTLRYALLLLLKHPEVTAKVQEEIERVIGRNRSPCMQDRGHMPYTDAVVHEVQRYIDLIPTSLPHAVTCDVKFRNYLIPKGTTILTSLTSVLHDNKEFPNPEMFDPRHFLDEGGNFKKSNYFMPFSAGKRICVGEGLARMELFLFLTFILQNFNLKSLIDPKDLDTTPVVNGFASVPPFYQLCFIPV
Assay: Inhibition of CYP2C19
Format: ADME
Conditions: not given

Structure (SMILES) | IC50
COc1cccc(NC(=O)Nc2cccn(Cc3c(F)cccc3Cl)c2=O)c1 | 4500 nM
